Activity, survival and LD50 data for one compound are collected here from ChEMBL document CHEMBL1155777, “Increased survival after gemfibrozil treatment of severe mouse influenza” (Antimicrob Agents Chemother, 2007).

The test system of data set [1] is H2N2 subtype. Nature of the data set: Antiviral activity against Influenza A virus (A/Japan/305/57(H2N2)) infected BALB/c mouse assessed as infection-induced weight loss at 60 mg/kg, ip administered once daily from day 4 to 10 post viral challenge measured on day 8 postinfection. Format: functional, Influenza A virus (A/Japan/305/1957(H2N2)). As to conditions: route intraperitoneal. An outline of the steps: (§1)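 Gemfibrozil in 100% propylene glycol, 10 µl/mouse i.p., once daily days 4–10 after virus exposure; vehicle-only controls on the same days. Mice weighed before infection, then daily days 4–12 inclusive; loss tracked against pre-infection weight.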

In data set [2] the test system is H2N2 subtype. Description: Antiviral activity against Influenza A virus (A/Japan/305/57(H2N2)) infected BALB/c mouse assessed as infection-induced weight loss at 20 mg/kg, ip administered once daily from day 4 to 10 post viral challenge measured on day 10 postinfection. The data set is classed as functional, Influenza A virus (A/Japan/305/1957(H2N2)). As to conditions: route intraperitoneal. The gist of the method: as §1

Data set [3] concerns H2N2 subtype. Nature of the data set: Antiviral activity against Influenza A virus (A/Japan/305/57(H2N2)) infected BALB/c mouse assessed as infection-induced weight loss at 40 mg/kg, ip administered once daily from day 4 to 10 post viral challenge measured on day 10 postinfection. Format: functional, Influenza A virus (A/Japan/305/1957(H2N2)). As to conditions: route intraperitoneal. The gist of the method: as §1

In data set [4] the test system is H2N2 subtype. Nature of the data set: Antiviral activity against Influenza A virus (A/Japan/305/57(H2N2)) infected BALB/c mouse assessed as infection-induced weight loss at 60 mg/kg, ip administered once daily from day 4 to 10 post viral challenge measured on day 10 postinfection. As to conditions: route intraperitoneal. The data set is classed as functional, Influenza A virus (A/Japan/305/1957(H2N2)). The gist of the method:
as §1

Data set [5] concerns H2N2 subtype. Description: Antiviral activity against Influenza A virus (A/Japan/305/57(H2N2)) infected BALB/c mouse assessed as infection-induced weight loss at 20 mg/kg, ip administered once daily from day 4 to 10 post viral challenge measured on day 12 postinfection. As to conditions: route intraperitoneal. The data set is classed as functional, Influenza A virus (A/Japan/305/1957(H2N2)). An outline of the steps:
as §1

Data set [6] has as its system H2N2 subtype. Description: Antiviral activity against Influenza A virus (A/Japan/305/57(H2N2)) infected BALB/c mouse assessed as infection-induced weight loss at 40 mg/kg, ip administered once daily from day 4 to 10 post viral challenge measured on day 12 postinfection. The data set is classed as functional, Influenza A virus (A/Japan/305/1957(H2N2)). Conditions: route intraperitoneal. An outline of the steps:
as §1

For data set [7], the system named is H2N2 subtype. Description: Antiviral activity against Influenza A virus (A/Japan/305/57(H2N2)) infected BALB/c mouse assessed as infection-induced weight loss at 60 mg/kg, ip administered once daily from day 4 to 10 post viral challenge measured on day 12 postinfection. As to conditions: route intraperitoneal. The data set is classed as functional, Influenza A virus (A/Japan/305/1957(H2N2)). An outline of the steps: as §1

The subject of data set [8] is H2N2 subtype. Description: Antiviral activity against Influenza A virus (A/Japan/305/57(H2N2)) infected BALB/c mouse assessed as mouse survival at 20 mg/kg, ip administered once daily from day 4 to 10 post viral challenge. The data set is classed as functional, Influenza A virus (A/Japan/305/1957(H2N2)). As to conditions: 96 h, route intraperitoneal. The gist of the method:
(§2)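 Propylene glycol vehicle, 10 µl/mouse i.p., once daily days 4–10 post-infection; vehicle controls. Survival followed 30 days. 20/40/60 mg/kg in one experiment (n = 9–10 per group); 60 mg/kg also pooled from four experiments (vehicle n = 50, drug n = 46). Log rank test on survival time; Cox proportional hazards model for hazard ratios.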

The test system of data set [9] is H2N2 subtype. Description: Antiviral activity against Influenza A virus (A/Japan/305/57(H2N2)) infected BALB/c mouse assessed as mouse survival at 40 mg/kg, ip administered once daily from day 4 to 10 post viral challenge. The data set is classed as functional, Influenza A virus (A/Japan/305/1957(H2N2)). Conditions: 96 h, route intraperitoneal. The gist of the method:
as §2

Data set [10] concerns H2N2 subtype. Description: Antiviral activity against Influenza A virus (A/Japan/305/57(H2N2)) infected BALB/c mouse assessed as mouse survival at 60 mg/kg, ip administered once daily from day 4 to 10 post viral challenge. Format: functional, Influenza A virus (A/Japan/305/1957(H2N2)). As to conditions: 96 h, route intraperitoneal. An outline of the steps:
as §2

Data set [11] relates to Mus musculus. Description: Increase in survival of LPS-induced BALB/c mouse severe systemic infection model at 60 mg/kg, ip administered as single dose 1 hr before LPS challenge. The data set is classed as functional. As to conditions: route intraperitoneal. The gist of the method: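 LPS (E. coli O111:B4) 30 mg/kg i.p.; single 60 mg/kg i.p. dose in propylene glycol given 1 h before LPS; vehicle-only controls. n = 20 per group, single experiment; survival followed 14 days; log rank test.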

Data set [12] has as its system Mus musculus. Description: Increase in survival of LPS-induced BALB/c mouse severe systemic infection model at 60 mg/kg, ip administered as single dose 2 hrs before LPS challenge. The data set is classed as functional. Conditions: route intraperitoneal.
Data set [13] in a line: Toxicity in mouse assessed as lethal dose. As to conditions: in vivo. Format: organism-based.
Data set [14] has as its system H2N2 subtype. Description: Antiviral activity against Influenza A virus (A/Japan/305/57(H2N2)) infected BALB/c mouse assessed as infection-induced weight loss at 20 mg/kg, ip administered once daily from day 4 to 10 post viral challenge measured on day 4 postinfection. The data set is classed as functional, Influenza A virus (A/Japan/305/1957(H2N2)). As to conditions: route intraperitoneal. The gist of the method: as §1

Data set [15] concerns H2N2 subtype. Description: Antiviral activity against Influenza A virus (A/Japan/305/57(H2N2)) infected BALB/c mouse assessed as infection-induced weight loss at 40 mg/kg, ip administered once daily from day 4 to 10 post viral challenge measured on day 4 postinfection. As to conditions: route intraperitoneal. Format: functional, Influenza A virus (A/Japan/305/1957(H2N2)). An outline of the steps:
as §1

For data set [16], the system named is H2N2 subtype. Nature of the data set: Antiviral activity against Influenza A virus (A/Japan/305/57(H2N2)) infected BALB/c mouse assessed as infection-induced weight loss at 60 mg/kg, ip administered once daily from day 4 to 10 post viral challenge measured on day 4 postinfection. Format: functional, Influenza A virus (A/Japan/305/1957(H2N2)). As to conditions: route intraperitoneal. An outline of the steps: as §1

For data set [17], the system named is H2N2 subtype. Description: Antiviral activity against Influenza A virus (A/Japan/305/57(H2N2)) infected BALB/c mouse assessed as infection-induced weight loss at 20 mg/kg, ip administered once daily from day 4 to 10 post viral challenge measured on day 6 postinfection. Conditions: route intraperitoneal. Format: functional, Influenza A virus (A/Japan/305/1957(H2N2)). The gist of the method: as §1

In data set [18] the test system is H2N2 subtype. Nature of the data set: Antiviral activity against Influenza A virus (A/Japan/305/57(H2N2)) infected BALB/c mouse assessed as infection-induced weight loss at 40 mg/kg, ip administered once daily from day 4 to 10 post viral challenge measured on day 6 postinfection. The data set is classed as functional, Influenza A virus (A/Japan/305/1957(H2N2)). Conditions: route intraperitoneal. An outline of the steps:
as §1

The subject of data set [19] is H2N2 subtype. Description: Antiviral activity against Influenza A virus (A/Japan/305/57(H2N2)) infected BALB/c mouse assessed as infection-induced weight loss at 60 mg/kg, ip administered once daily from day 4 to 10 post viral challenge measured on day 6 postinfection. Format: functional, Influenza A virus (A/Japan/305/1957(H2N2)). As to conditions: route intraperitoneal. The gist of the method:
as §1

The test system of data set [20] is H2N2 subtype. Description: Antiviral activity against Influenza A virus (A/Japan/305/57(H2N2)) infected BALB/c mouse assessed as infection-induced weight loss at 20 mg/kg, ip administered once daily from day 4 to 10 post viral challenge measured on day 8 postinfection. Format: functional, Influenza A virus (A/Japan/305/1957(H2N2)). As to conditions: route intraperitoneal. An outline of the steps: as §1

The test system of data set [21] is H2N2 subtype. Nature of the data set: Antiviral activity against Influenza A virus (A/Japan/305/57(H2N2)) infected BALB/c mouse assessed as infection-induced weight loss at 40 mg/kg, ip administered once daily from day 4 to 10 post viral challenge measured on day 8 postinfection. The data set is classed as functional, Influenza A virus (A/Japan/305/1957(H2N2)). As to conditions: route intraperitoneal. An outline of the steps: as §1

As to `Cc1ccc(C)c(OCCCC(C)(C)C(=O)O)c1` [GEMFIBROZIL], the Activity is listed as 73.2% in the data set on H2N2 subtype [1]; 75.2% in the data set on H2N2 subtype [2]; 73.4% with H2N2 subtype [3]; 78% in the data set with H2N2 subtype [4]; 79% in the data set with H2N2 subtype [5]; 77.1% in the data set with H2N2 subtype [6]. Besides, the Activity in the data set on H2N2 subtype [7] is listed as 81.8%; in the data set on H2N2 subtype [14], 87.9%; in the data set on H2N2 subtype [15], 87%; in the data set with H2N2 subtype [16], 86.5%; with H2N2 subtype [17], 77.5%; in the data set with H2N2 subtype [18], 75.6%. Also, the Activity in the data set on H2N2 subtype [19] was determined as 77.1%; in the data set with H2N2 subtype [20], 75.1%; in the data set on H2N2 subtype [21], 72.2%. Further, the survival at 20 mg/kg in the data set with H2N2 subtype [8] was 30%. Further, the survival at 40 mg/kg in the data set on H2N2 subtype [9] came to 44%. For the same compound, the survival at 60 mg/kg in the data set on H2N2 subtype [10] stood at 52%; with Mus musculus [11], 25%; in the data set on Mus musculus [12], 10%. Besides, the LD50 in data set [13] turned out to be 3160 mg/kg.

The term LD50 denotes the dose at which mortality reaches 50%.
